TRPC6 inh – mouse TRPC6 channel inhibitors, primary screen, cell-based, HEK293, membrane potential dye. Short transient receptor potential channel 6 (Mus musculus), Q61143. ACh-evoked depolarization; hits give low values. B-score at 10 µM. 310,000 tested, 1.1% active. AID 2553, 2010;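 active = B-score under library mean minus 3 SD, initial fluorescence not abnormally high, positive integrated signal ratio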;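 note: B-score derived from integrated fluorescence ratio over the kinetic read; more negative B-score means stronger inhibition of depolarization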
Target sequence (Q61143 whole entry, looked up): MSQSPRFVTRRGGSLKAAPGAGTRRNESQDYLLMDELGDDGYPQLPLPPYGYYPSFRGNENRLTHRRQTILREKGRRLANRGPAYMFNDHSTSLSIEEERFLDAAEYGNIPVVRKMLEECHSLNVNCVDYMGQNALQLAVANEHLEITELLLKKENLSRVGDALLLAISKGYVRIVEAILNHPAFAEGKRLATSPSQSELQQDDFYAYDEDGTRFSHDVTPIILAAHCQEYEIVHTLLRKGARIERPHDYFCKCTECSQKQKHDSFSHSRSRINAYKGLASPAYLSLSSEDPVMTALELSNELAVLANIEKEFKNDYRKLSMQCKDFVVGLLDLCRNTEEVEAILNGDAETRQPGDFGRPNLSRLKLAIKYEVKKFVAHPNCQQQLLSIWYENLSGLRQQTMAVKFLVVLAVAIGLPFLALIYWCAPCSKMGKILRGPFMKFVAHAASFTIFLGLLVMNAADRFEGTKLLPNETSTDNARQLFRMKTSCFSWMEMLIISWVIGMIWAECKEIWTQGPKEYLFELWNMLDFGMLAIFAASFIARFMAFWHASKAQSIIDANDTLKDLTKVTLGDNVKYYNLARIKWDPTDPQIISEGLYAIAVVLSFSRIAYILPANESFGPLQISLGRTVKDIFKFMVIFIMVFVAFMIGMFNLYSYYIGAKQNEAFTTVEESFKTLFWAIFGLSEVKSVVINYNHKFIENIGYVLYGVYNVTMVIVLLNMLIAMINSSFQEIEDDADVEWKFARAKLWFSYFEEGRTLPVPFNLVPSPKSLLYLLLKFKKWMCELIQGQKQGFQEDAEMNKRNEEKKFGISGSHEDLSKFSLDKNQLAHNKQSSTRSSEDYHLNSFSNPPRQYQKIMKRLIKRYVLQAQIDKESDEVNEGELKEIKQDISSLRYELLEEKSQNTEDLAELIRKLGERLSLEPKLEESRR
TRPC4 agonist – activators of mouse TRPC4 channel, primary screen, Fluo4 calcium, HEK293 TRPC4beta/mu-opioid cells. B-score at 10 µM. AID 2237, 2010. Fluo4 calcium fluorescence; hits give high values. 310,000 tested, 0.49% active;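 active = B-score above 5 SD of library B-scores, and initial fluorescence ratio not above library mean plus 5 SD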;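 note: positive B-score marks a calcium rise read as TRPC4 activation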
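System: HEK293 cells stably co-expressing mouse TRPC4beta and mu-opioid receptor; Schedule: Fluo4 dye loading 45 min at room temperature, 110 s recording; Detection: Fluo4 fluorescence, kinetic; Evaluation: B-scored integrated calcium fluorescence ratio; Controls: buffer (low) and maximal DAMGO (high).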
TRPC6 act – mouse TRPC6 channel activators, primary screen, cell-based, HEK293, membrane potential dye | B-score at 10 µM | HEK293-TRPC6 membrane potential dye fluorescence; hits give high values | AID 2550, 2010 | 310,000 tested, 0.13% active;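 active = B-score of the integrated fluorescence ratio above library mean plus 3 SD, and starting fluorescence ratio within library mean plus 5 SD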;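 note: higher score means more depolarization so channel activation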
TRPC4 potent – positive allosteric modulators of TRPC4, primary screen, cell-based, mouse TRPC4beta, HEK293 mu-opioid, Fluo-4 calcium. Short transient receptor potential channel 4 (Mus musculus), Q9QUQ5. DAMGO EC20, Fluo-4 Ca2+ flux; hits give high values. B-score at 10 µM. 310,000 tested, 0.42% active;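 active = B-score of calcium response area above 5 SD of library B-scores, with initial fluorescence ratio within 5 SD of library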;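 note: B-score of integrated fluorescence ratio over time as area under calcium response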
TRPC4 inh – inhibitors of mouse TRPC4 channel, primary screen, Fluo4 calcium, HEK293 TRPC4beta/mu-opioid cells; Short transient receptor potential channel 4 (Mus musculus), Q9QUQ5; DAMGO-evoked Fluo4 calcium flux; hits give low values; B-score at 10 µM; 300,000 tested, 0.39% active;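 active = B-score over 3 SD under the library average, no early fluorescence shift, positive overall ratio signal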
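test system = HEK293 cells with stable TRPC4beta plus mu-opioid receptor expression | detection = Fluo4 Ca2+ flux fluorescence | read-out = integrated fluorescence ratio relative to baseline, converted to per-well B score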
TRPC4 spec 2 – second selectivity test of TRPC6 inhibitors: effect on mouse TRPC4. inhibition, % at 10 µM. HEK293 TRPC4/MOR, membrane potential dye fluorescence; channel activated by saturating DAMGO dose. shares compounds with TRPC6 inh. 920 tested, 42% active. AID 2776;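 active = compounds whose fluorescence signal differed from control wells by over 3 SD, either direction, in both duplicate plates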
TRPC4 spec – mouse TRPC4 modulation by TRPC6 hits, confirmation, selectivity assay for TRPC6 inhibitor project, cell-based, HEK293 TRPC4/mu-opioid, membrane potential dye. 920 tested, 61% active. activity change, negative = inhibition, % at 10 µM. shares compounds with TRPC6 inh. membrane potential fluorescence;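 active = rise or fall in signal beyond 3 SD of buffer-only wells in both replicate plates, either sign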;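 note: integrated kinetic ratio of fluorescence range over baseline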
HEK293 MPD ctr 2-1 – nonspecific membrane potential effects, parental HEK293, confirmation, counter-screen for TRPC6 inhibitor project, cell-based, second counter screen. shares compounds with TRPC6 inh. parental HEK293 membrane potential dye fluorescence; maximal acetylcholine challenge after compound addition. signal change vs control, % at 10 µM. 920 tested, 31% active;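 active = membrane potential signal moving either way by over 3 SD of the maximum-effect control, in both duplicate plates, meaning non-specific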
HEK293 MPD ctr-1 – membrane potential modulation in parental HEK293, confirmation, counter-screen for TRPC6 inhibitor project, cell-based | shares compounds with TRPC6 inh | parental HEK293 membrane potential dye fluorescence | membrane potential signal change, % at 10 µM | 920 tested, 60% active;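 active = membrane potential signal shifting up or down by more than 3 SD of buffer-only wells, on both duplicate plates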
HEK293 MPD ctr-2 – parental HEK293 membrane potential modulation, confirmation, counter-screen for TRPC6 modulator project, cell-based; shares compounds with TRPC6 inh; membrane potential dye fluorescence; 2,400 tested, 51% active; AID 488924, 2010; membrane potential signal change, % at 10 µM;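 active = membrane potential signal moves up or down beyond 5 SD from buffer-only wells, on both duplicate plates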
HEK293 MPD ctr 2-2 – second counter-screen for TRPC6 modulators: effect in parental HEK293 cells. shares compounds with TRPC6 inh. inhibition, % at 10 µM. 2,400 tested, 14% active. AID 488926. membrane potential dye fluorescence; after compound, maximal acetylcholine stimulation;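 active = membrane potential signal drops by more than 5 SD from the mean control signal, in both duplicate plates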;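 note: plate controls were acetylcholine ECmax control wells for no effect and buffer only wells for full effect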
TRPC4 ctr mod – TRPC4 modulation by TRPC6 hit compounds, confirmation, selectivity assay for TRPC6 modulator project, cell-based, HEK293 TRPC4/mu-opioid, membrane potential dye, mouse | shares compounds with TRPC6 inh | membrane potential fluorescence | percent change from control (negative = decrease, positive = increase), % at 10 µM | 2,400 tested, 69% active;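 active = membrane potential signal moved up or down beyond 5 SD of buffer control wells, in both duplicate plates, actives on both sides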;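 note: plate controls were assay buffer wells for no effect and DAMGO maximal-effect wells for full effect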
TRPC4 ctr inh 2 – second selectivity test of TRPC6 modulators against mouse TRPC4; AID 488928; HEK293 TRPC4/mu-opioid, membrane potential dye fluorescence; stimulated with maximal-effect DAMGO; shares compounds with TRPC6 inh; inhibition, % at 10 µM; 2,400 tested, 55% active;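 active = drop in membrane potential signal beyond 5 SD of the control wells in both duplicate plates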;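 note: TRPC4 counter screen for TRPC6 hits run under conditions tuned for TRPC6 not TRPC4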
TRPC6 inh conf – mouse TRPC6 channel inhibitors, confirmation, HEK293 cells, membrane potential dye, duplicate. shares compounds with TRPC6 inh. inhibition, % at 10 µM. 3,300 tested, 43% active. ACh-evoked depolarization;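 active = fluorescence ratio falls more than 5 SD below the full-stimulation control mean, in both duplicate runs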;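 note: integrated fluorescence ratio of peak minus minimum over baseline after agonist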
TRPC6 act confirm – mouse TRPC6 channel activators, confirmation, HEK293 cells, membrane potential dye, duplicate; shares compounds with TRPC6 inh; HEK293-TRPC6 membrane potential dye fluorescence, FDSS; activation, % at 10 µM; 2,800 tested, 11% active; AID 488961, 2010;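 active = ratio signal rise beyond 5 SD above unstimulated control wells' mean, seen in both duplicate runs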;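 note: plate controls were buffer EC0 wells for no effect and acetylcholine ECmax response for full effect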
An asterisk follows results filed as active; i = inactive; · = no result shown. The list is not random: actives were taken first. Their share in the collection is about 2.3%.

SMILES	TRPC6 inh	TRPC4 agonist	TRPC6 act	TRPC4 potent	TRPC4 inh	TRPC4 spec 2	TRPC4 spec	HEK293 MPD ctr 2-1	HEK293 MPD ctr-1	HEK293 MPD ctr-2	HEK293 MPD ctr 2-2	TRPC4 ctr mod	TRPC4 ctr inh 2	TRPC6 inh conf	TRPC6 act confirm
COc1ccc(Oc2c(C(F)(F)F)oc3cc(OCC(=O)O)ccc3c2=O)cc1	-5.17*	i	i	i	i	·	·	·	·	i	i	i	i	i	i
CCn1c2ccccc2c2nnc(SCCN3CCCCC3)nc21	i	i	i	i	i	·	·	·	·	·	·	·	·	·	·
C/C(=N/NC(=S)Nc1cccc(C)c1)c1cccc([N+](=O)[O-])c1	-5.27*	i	i	i	i	·	·	·	·	i	i	i	30.5%*	i	i
Cc1ccc(CNC(=O)c2cc3c(=O)n(C)c4ccccc4c3n2C)cc1	i	i	i	i	i	·	·	·	·	·	·	·	·	·	·
CC(=O)c1ccc(OCCCN2CCCCC2)cc1	-5.14*	i	i	i	i	·	·	·	·	i	i	i	i	i	i
COc1ccc(NCc2nnc(SCC(=O)Nc3cccc(C)c3)o2)cc1	-6.27*	i	i	i	i	·	·	·	·	i	i	i	i	i	i
CC(C)C(C)NC(=O)COC(=O)C1CCN(S(=O)(=O)c2ccc3c(c2)OCCO3)CC1 (centres undefined)	-6.38*	i	i	i	i	·	·	·	·	i	i	7.0%*	i	i	i
CSc1ccc(CN2CCN(S(=O)(=O)Cc3ccccc3)CC2)cc1	i	i	i	i	i	·	·	·	·	·	·	·	·	·	·
Cc1ccccc1NC(=O)NCCCN1CCN(c2ccccc2)CC1	i	i	i	i	i	·	·	·	·	·	·	·	·	·	·
c1ccc(-c2nc3c(ccc4ccccc43)[nH]2)nc1	-6.24*	i	i	i	i	·	·	·	·	i	i	-9.0%*	28.0%*	i	i
CC(C)Sc1nc2c(c(=O)[nH]c(=O)n2C)n1CC(O)COc1ccccc1 (centres undefined)	-5.79*	i	i	i	i	·	·	·	·	i	i	10.5%*	i	66.0%*	i
Cc1ccc(O)c(CNCCNCc2cc(C)ccc2O)c1	-6.38*	i	i	i	i	·	·	·	·	161.0%*	i	16.5%*	82.0%*	44.0%*	·
O=C1c2ccccc2C(=O)c2c(Nc3ccc(CCO)cc3)ccc(O)c21	-5.24*	i	i	i	i	·	·	·	·	i	i	-9.0%*	41.5%*	i	i
CCOc1ccccc1OCCN1CCC(Cc2ccccc2)CC1	i	i	i	i	i	·	·	·	·	·	·	·	·	·	·
Cc1ccc(CS(=O)Cc2ccc(C(=O)NCCc3ccccc3)o2)cc1 (centres undefined)	i	i	i	i	i	·	·	·	·	·	·	·	·	·	·
CCCCc1nnc(NC(=O)c2ccccc2OCc2c(C)noc2C)s1	i	i	i	i	i	·	·	·	·	·	·	·	·	·	·
COc1ccc(N(CC(=O)Nc2ccccc2OC)S(=O)(=O)c2ccc(NC(C)=O)cc2)cc1	i	i	i	i	i	·	·	·	·	·	·	·	·	·	·
Nc1cc(=O)[nH]c(=O)n1CCc1ccccc1	i	i	i	i	i	·	·	·	·	·	·	·	·	·	·
O=C(O)/C=C/C(=O)Nc1ccccc1SC(F)(F)F	i	i	i	i	i	·	·	·	·	·	·	·	·	·	·
COc1ccc(CCn2c(SCCN3CCCCC3)nc3ccccc3c2=O)cc1OC	-9.23*	i	i	i	i	36.5%*	-12.6%*	i	-153.0%*	·	·	·	·	59.1%*	i
O=C(C[n+]1ccccc1)N1c2ccccc2Sc2ccccc21	-7.86*	i	i	i	i	·	·	·	·	i	82.0%*	i	i	82.0%*	i
CN(c1ccccc1)S(=O)(=O)c1nnc(NC(=O)C2CCCCC2)s1	i	i	i	i	i	·	·	·	·	·	·	·	·	·	·
Cc1ccc(-c2cc(C(=O)Nc3nccs3)c3ccccc3n2)c(C)c1	i	i	i	i	i	·	·	·	·	·	·	·	·	·	·
C/C(=N\Nc1nc2ccccc2[nH]1)c1ccc2c(c1)OCCO2	-7.24*	i	i	i	i	41.0%*	-23.8%*	i	-263.0%*	·	·	·	·	67.0%*	i

High-throughput results: PubChem, Johns Hopkins Ion Channel Center
